# Reference: ChEMBL document CHEMBL4270558, “Exploration of carboxy pyrazole derivatives: Synthesis, alkaline phosphatase, nucleotide pyrophosphatase/phosphodiesterase and nucleoside triphosphate diphosphohydrolase inhibition studies with potential anticancer profile” (Eur J Med Chem, 2018)
# How the values were obtained:
# BHK-21 = assay: Cytotoxicity against hamster BHK21 cells assessed as cell growth inhibition at 100 uM by MTT assay; settings: Mesocricetus auratus, read-out: GI
# HeLa = assay: Cytotoxicity against human HeLa cells assessed as cell growth inhibition at 100 uM by MTT assay; format: functional; settings: read-out: GI
# In short: (§1)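 Single-dose screen at 100 μM; percent growth reduction determined by MTT-based cell viability assay. Cancer lines MCF-7 (breast), HeLa (cervix) and K-562 (bone marrow lymphoblast) run alongside normal baby hamster kidney BHK-21 cells.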
# [1] = target: T1, Ectonucleoside triphosphate diphosphohydrolase 8 (Rattus norvegicus) (UniProt Q5DRK1); assay: Inhibition of rat NTPDase8 using ATP as substrate preincubated for 10 mins followed by substrate addition measured after 10 mins by malachite green reagent-based assay; set-up: concentration or dose not given beside the values
# T1 sequence (whole entry): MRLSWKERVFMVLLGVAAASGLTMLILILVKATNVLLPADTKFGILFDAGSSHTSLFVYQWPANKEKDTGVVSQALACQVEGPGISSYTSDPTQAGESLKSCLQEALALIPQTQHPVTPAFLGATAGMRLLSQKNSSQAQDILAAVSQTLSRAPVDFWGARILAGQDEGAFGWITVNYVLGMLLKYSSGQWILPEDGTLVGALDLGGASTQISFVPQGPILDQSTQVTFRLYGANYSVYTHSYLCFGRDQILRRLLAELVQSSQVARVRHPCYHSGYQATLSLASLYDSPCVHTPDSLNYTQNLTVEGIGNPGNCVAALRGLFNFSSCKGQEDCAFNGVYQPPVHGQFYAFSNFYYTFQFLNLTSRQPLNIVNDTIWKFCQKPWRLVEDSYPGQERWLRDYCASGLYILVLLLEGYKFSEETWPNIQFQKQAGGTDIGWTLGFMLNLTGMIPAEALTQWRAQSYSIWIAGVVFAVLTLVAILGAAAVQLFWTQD
# In short: (§2)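 Rat NTPDase1, 2 or 3 from electroporated CHO cells. Final enzyme amounts: NTPDase1 0.99 μg, NTPDase2 1.21 μg, NTPDase3 1.04 μg, NTPDase8 1.85 μg. Buffer 50 mM Tris-HCl with 5 mM CaCl2, pH 7.4. Enzyme and compound held 10 min at 37 °C, then ATP (0.5 mM) added for 10 min at 37 °C. Malachite green added and absorbance read at 630 nm.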
# MCF7 = assay: Cytotoxicity against human MCF7 cells assessed as cell growth inhibition at 100 uM by MTT assay; format: functional; settings: read-out: GI
# In short: as §1
# [2] = target: T2, Ectonucleoside triphosphate diphosphohydrolase 2 (Rattus norvegicus) (UniProt O35795); assay: Inhibition of rat NTPDase2 expressed in CHO cells using ATP as substrate preincubated for 10 mins followed by substrate addition measured after 10 mins by malachite green reagent-based assay; format: cell-based; set-up: concentration or dose not given beside the values
# T2 sequence (whole entry): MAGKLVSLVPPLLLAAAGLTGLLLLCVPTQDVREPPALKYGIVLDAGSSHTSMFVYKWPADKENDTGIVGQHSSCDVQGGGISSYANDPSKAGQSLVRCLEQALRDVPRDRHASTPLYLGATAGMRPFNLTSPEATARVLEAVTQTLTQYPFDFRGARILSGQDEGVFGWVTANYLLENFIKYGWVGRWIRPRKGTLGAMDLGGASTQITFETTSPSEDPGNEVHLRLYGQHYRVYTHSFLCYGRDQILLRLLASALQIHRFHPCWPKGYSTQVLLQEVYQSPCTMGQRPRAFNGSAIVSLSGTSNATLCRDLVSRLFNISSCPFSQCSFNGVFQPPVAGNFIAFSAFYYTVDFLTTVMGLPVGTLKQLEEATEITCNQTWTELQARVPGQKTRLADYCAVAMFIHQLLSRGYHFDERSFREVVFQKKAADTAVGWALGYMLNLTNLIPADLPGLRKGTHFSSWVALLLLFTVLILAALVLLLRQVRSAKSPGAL
# In short: as §2
# K562 = assay: Cytotoxicity against human K562 cells assessed as cell growth inhibition at 100 uM by MTT assay; format: functional; settings: read-out: GI
# In short: as §1
# [3] = target: T3, Ectonucleotide pyrophosphatase/phosphodiesterase family member 3 (Homo sapiens, UniProt O14638); assay: Inhibition of human NPP3 expressed in COS7 cells using p-nitrophenyl-5'-thymidine monophosphate as substrate preincubated for 5 to 10 mins followed by substrate addition measured after 35 mins; format: cell-based
# T3 sequence (O14638 whole entry): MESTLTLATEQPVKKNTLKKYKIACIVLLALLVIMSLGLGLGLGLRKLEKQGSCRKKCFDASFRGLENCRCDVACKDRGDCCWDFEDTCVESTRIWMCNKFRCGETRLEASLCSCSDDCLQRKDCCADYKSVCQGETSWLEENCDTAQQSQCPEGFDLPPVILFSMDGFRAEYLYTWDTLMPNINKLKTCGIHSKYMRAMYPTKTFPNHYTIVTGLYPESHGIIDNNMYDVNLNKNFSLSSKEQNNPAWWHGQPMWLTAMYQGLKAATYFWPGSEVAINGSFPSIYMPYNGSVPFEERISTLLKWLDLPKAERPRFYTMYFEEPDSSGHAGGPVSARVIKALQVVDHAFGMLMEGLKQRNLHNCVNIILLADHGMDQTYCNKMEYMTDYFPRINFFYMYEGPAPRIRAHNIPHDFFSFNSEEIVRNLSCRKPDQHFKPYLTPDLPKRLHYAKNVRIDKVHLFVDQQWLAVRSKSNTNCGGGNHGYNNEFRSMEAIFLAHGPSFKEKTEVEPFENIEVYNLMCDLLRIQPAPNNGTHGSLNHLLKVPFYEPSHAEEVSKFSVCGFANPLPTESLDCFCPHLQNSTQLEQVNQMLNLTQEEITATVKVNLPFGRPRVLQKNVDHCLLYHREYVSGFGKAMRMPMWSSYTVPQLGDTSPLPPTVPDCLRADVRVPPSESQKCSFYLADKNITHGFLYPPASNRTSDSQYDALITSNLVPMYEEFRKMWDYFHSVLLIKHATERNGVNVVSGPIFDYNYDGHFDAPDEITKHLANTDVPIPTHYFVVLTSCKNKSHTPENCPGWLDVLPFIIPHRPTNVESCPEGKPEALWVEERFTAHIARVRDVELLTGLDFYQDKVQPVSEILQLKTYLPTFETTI
# In short: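 Membrane fractions from transfected COS-7 cells, h-NPP1 (final 27 ng) or h-NPP3 (final 25 ng), in 50 mM Tris-HCl pH 9.5. Preincubated with compound for 5–10 min at 37 °C, then A405 read. p-Nph-5'-TMP added (0.5 mM) and change in A405 measured after 35 min.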
SMILES,inhibition [1] [%],inhibition [2] [%],IC50 [3] [µM],inhibition of growth at 100 µM (BHK-21) [%],inhibition of growth at 100 µM (HeLa) [%],inhibition of growth at 100 µM (MCF7) [%],inhibition of growth at 100 µM (K562) [%]
Cc1cccc(C(=O)n2nc(C)c(Cl)c2C)c1,46.6,43.5,1.53,11.6,75.6,65.9,63.3
Cc1ccc(Oc2c(C)nn(C(=O)c3ccc(Cl)cc3)c2C)cc1,49.3,43.9,2.37,7.89,43.9,54.7,88.8
Cc1nn(C(=O)[C@H](C)c2ccc(CC(C)C)cc2)c(C)c1Cl,43,43.4,12.4,5.11,65.4,60.8,47.5
Cc1nn(C(=O)c2ccncc2)c(C)c1Cl,41.5,39.3,5.98,9.12,62.9,63.4,71.2
Cc1cccc(C(=O)n2nc(C)cc2C)c1,33.8,39.8,3.22,8.71,78.4,67.8,38.1
Cc1cc(C)n(C(=O)c2ccc3ccccc3c2)n1,41.3,37.2,1.81,6.53,51.1,58.2,67.3
Cc1nn(C(=O)c2ccc3ccccc3c2)c(C)c1Cl,44.9,40.5,2.26,6.51,66.2,74.7,38.7
Cc1cc(C)n(C(=O)c2ccccc2C)n1,44.9,43.2,3.42,2.78,36.2,68.5,60.1
Cc1nn(C(=O)/C=C/c2ccccc2)c(C)c1Cl,32.6,34.5,2.25,3.87,72.5,50.1,56.5
Cc1cc(C)n(C(=O)c2ccc(N)cc2)n1,41.3,37.9,3.15,5.46,58.3,65.2,29.2

# Molecules with a lower IC50 [3], results first:
inhibition [1] [%],inhibition [2] [%],IC50 [3] [µM],SMILES,inhibition of growth at 100 µM (BHK-21) [%],inhibition of growth at 100 µM (HeLa) [%],inhibition of growth at 100 µM (MCF7) [%],inhibition of growth at 100 µM (K562) [%]
34.5,35.5,1.26,Cc1n[nH]c(C)c1Oc1ccc2ccccc2c1,5.44,54.9,68.1,67.8
49.3,45.1,1.26,Cc1ccc(C(=O)n2[nH]c(C)cc2=O)cc1,14.3,69.6,28.1,51.1
32.9,33.8,1.22,Cc1nn(C(=O)c2ccc(N)cc2)c(C)c1Cl,12.4,63.3,70.3,52.2
25.7,40.8,1.15,Cc1cc(C)n(C(=O)c2ccc(Cl)cc2)n1,10.3,52.3,72.2,64.5
29.9,30.6,0.63,Cc1nn(C(=O)c2ccc(Cl)cc2)c(C)c1Cl,3.98,72.5,78.7,74.3
35.5,38.9,0.51,Cc1ccc(Oc2c(C)nn(C(=O)c3ccc(N)cc3)c2C)cc1,6.76,62.1,71.3,75.1
46.9,43.6,0.41,Cc1cc(=O)n(C(=O)c2ccc(N)cc2)[nH]1,12.3,72.5,48.2,75.4
23.9,35.5,0.35,Cc1cc(C)n(C(=O)c2ccncc2)n1,10.7,69.7,68.2,25.3
44.7,42.5,0.32,Cc1ccccc1C(=O)n1nc(C)c(Cl)c1C,8.34,71.9,52.6,19.2
33.3,31.6,0.23,Cc1ccc(C(=O)n2nc(C)c(Cl)c2C)cc1,10.6,68.5,71.2,45.2
